According to ChEMBL document CHEMBL3407460, “Synthesis of novel thiazole-based 8,9-dihydro-7H-pyrimido[4,5-b][1,4]diazepines as potential antitumor and antifungal agents” (2015):

Legend:
Assay type in all cases: functional
NCI-H226 = experiment: Antitumor activity against human NCI-H226 cells after 48 hrs by Sulforhodamine B assay; details: NCI-H226, 48 h; for CC50: read-out: LC50 (the source's name)
How it was run: (§1)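 NCI 60-cell-line screen. Secondary five-dose test at 100, 10, 1.0, 0.1 and 0.01 µM with continuous drug exposure for 48 h. Cell growth was estimated by sulforhodamine B protein staining. […] LC50 was also reported.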

MDA-MB-468 = experiment: Antitumor activity against human MDA-MB-468 cells after 48 hrs by Sulforhodamine B assay; details: MDA-MB-468, 48 h; how it was run: as §1
[1] = Antitumor activity against human HCT116 cells after 48 hrs by Sulforhodamine B assay; details: HCT-116, 48 h; for CC50: read-out: LC50 (the source's name); how it was run: as §1
SK-MEL-2 = experiment: Antitumor activity against human SK-MEL-2 cells after 48 hrs by Sulforhodamine B assay; details: SK-MEL-2, 48 h; how it was run: as §1
NCI-H23 = experiment: Antitumor activity against human NCI-H23 cells after 48 hrs by Sulforhodamine B assay; details: NCI-H23, 48 h; how it was run: as §1
[2] = Antitumor activity against human SF295 cells after 48 hrs by Sulforhodamine B assay; details: SF-295, 48 h; for CC50: read-out: LC50 (the source's name); how it was run: as §1
SF-268 = experiment: Antitumor activity against human SF268 cells after 48 hrs by Sulforhodamine B assay; details: SF-268, 48 h; for CC50: read-out: LC50 (the source's name); how it was run: as §1
[3] = Antitumor activity against human NCI-ADR-RES cells after 48 hrs by Sulforhodamine B assay; details: for CC50: read-out: LC50 (the source's name); how it was run: as §1

Row | SMILES | GI50 (NCI-H226) | CC50 (NCI-H226) | GI50 (MDA-MB-468) | LC50 (MDA-MB-468) | GI50 [1] | CC50 [1] | GI50 (SK-MEL-2) | LC50 (SK-MEL-2) | GI50 (NCI-H23) | LC50 (NCI-H23) | GI50 [2] | CC50 [2] | GI50 (SF-268) | CC50 (SF-268) | GI50 [3] | CC50 [3]
1 | Cc1ccc(C2=Nc3c(N)ncnc3NC(c3sc(Cl)nc3Cl)C2)cc1 (configuration not stated) | 13.7 µM | 90.3 µM | 2.12 µM | 41.6 µM | 3.7 µM | 37.3 µM | 2.98 µM | 35.6 µM | 8.23 µM | 58.7 µM | 3.06 µM | 36.4 µM | 5.68 µM | 67.3 µM | 3.13 µM | 58.5 µM
2 | Nc1ncnc2c1N=C(c1ccc3c(c1)OCO3)CC(c1sc(Cl)nc1Cl)N2 (configuration not stated) | 17.7 µM | > 100 µM | 1.65 µM | > 100 µM | 3.42 µM | 44.5 µM | 5.19 µM | 48.6 µM | 8.87 µM | > 100 µM | 2.21 µM | 39.8 µM | 9.84 µM | 92.2 µM | 3.55 µM | > 100 µM
